From ChEMBL document CHEMBL1142436, “Design and synthesis of 4-substituted indolo[3,2-e][1,2,3]triazolo[1,5-a]pyrimidine derivatives with antitumor activity” (2008)

How the values were obtained:
Format in all cases: functional
HOP-62 = experiment: Growth inhibition of human HOP62 cells after 48 hrs; details: HOP-62, 48 h; for TGI: read-out: pTGI (converted)
Method in brief: (§1)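 NCI ~60-line screen. Cells were grown in RPMI 1640 with 5% FBS and 2 mM L-glutamine and plated at 5000–40000 cells/well. After a 24 h preincubation, five drug concentrations from DMSO stocks were added for 48 h at 37 °C. Cells were TCA-fixed, stained with SRB and read at 515 nm. GI50 was taken from time-zero and control absorbances and reported as pGI50.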

OVCAR-5 = experiment: Growth inhibition of human OVCAR5 cells after 48 hrs; details: OVCAR-5, 48 h; for TGI: read-out: pTGI (converted); method in brief: as §1
SNB-19 = experiment: Growth inhibition of human SNB19 cells after 48 hrs; details: SNB-19, 48 h; for TGI: read-out: pTGI (converted)
Method in brief: (§2)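 NCI 60-line screen: cells in RPMI 1640 with 5% FBS and 2 mM L-glutamine, plated at 5000–40000 cells/well, grown 24 h (37 °C, 5% CO₂), then exposed to five 10-fold or ½-log dilutions (DMSO stock) for 48 h. Fixed with TCA (final 10% for adherent cells, 16% for suspension cells), then SRB stained with absorbance at 515 nm. GI50 from percentage growth relative to time-zero and control wells.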

LOX IMVI = experiment: Growth inhibition of human LOXIMVI cells after 48 hrs; details: for TGI: read-out: pTGI (converted); method in brief: as §1
MCF7 = experiment: Growth inhibition of human MCF7 cells after 48 hrs; details: MCF7, 48 h; for TGI: read-out: pTGI (converted); method in brief: as §1
DU-145 = experiment: Growth inhibition of human DU145 cells after 48 hrs; details: DU-145, 48 h; for TGI: read-out: pTGI (converted); method in brief: as §1
ACHN = experiment: Growth inhibition of human ACHN cells after 48 hrs; details: for TGI: read-out: pTGI (converted); method in brief: as §1
IGROV-1 = experiment: Growth inhibition of human IGROV1 cells after 48 hrs; details: IGROV-1, 48 h; method in brief: as §1
HL-60 = experiment: Growth inhibition of human HL60 cells after 48 hrs; details: HL-60, 48 h; for TGI: read-out: pTGI (converted); method in brief: as §1
HT-29 = experiment: Growth inhibition of human HT29 cells after 48 hrs; details: HT-29, 48 h; method in brief: as §1
K562 = experiment: Growth inhibition of human K562 cells after 48 hrs; details: K562, 48 h; for TGI: read-out: pTGI (converted); method in brief: as §1
MOLT-4 = experiment: Growth inhibition of human MOLT4 cells after 48 hrs; details: MOLT-4, 48 h; for TGI: read-out: pTGI (converted); method in brief: as §1
NCI-H226 = experiment: Growth inhibition of human NCI-H226 cells after 48 hrs; details: NCI-H226, 48 h; for TGI: read-out: pTGI; method in brief: as §1
PC-3 = experiment: Growth inhibition of human PC3 cells after 48 hrs; details: PC-3, 48 h; for TGI: read-out: pTGI (converted); method in brief: as §1
SK-MEL-2 = experiment: Growth inhibition of human SK-MEL2 cells after 48 hrs; details: SK-MEL-2, 48 h; for TGI: read-out: pTGI (converted); method in brief: as §1
SNB-75 = experiment: Growth inhibition of human SNB75 cells after 48 hrs; details: SNB-75, 48 h; method in brief: as §2
SW-620 = experiment: Growth inhibition of human SW620 cells after 48 hrs; details: SW-620, 48 h; for TGI: read-out: pTGI (converted); method in brief: as §2
SF-539 = experiment: Growth inhibition of human SF539 cells after 48 hrs; details: SF-539, 48 h; for TGI: read-out: pTGI (converted); method in brief: as §1
KM12 = experiment: Growth inhibition of human KM12 cells after 48 hrs; details: KM12, 48 h; for TGI: read-out: pTGI (converted); method in brief: as §1
HCC 2998 = experiment: Growth inhibition of human HCC2998 cells after 48 hrs; details: HCC 2998, 48 h; for TGI: read-out: pTGI (converted); method in brief: as §1
OVCAR-4 = experiment: Growth inhibition of human OVCAR4 cells after 48 hrs; details: OVCAR-4, 48 h; method in brief: as §1
UACC-62 = experiment: Growth inhibition of human UACC62 cells after 48 hrs; details: UACC-62, 48 h; for TGI: read-out: pTGI (converted); method in brief: as §2
SK-MEL-28 = experiment: Growth inhibition of human SK-MEL28 cells after 48 hrs; details: SK-MEL-28, 48 h; method in brief: as §1
BT-549 = experiment: Growth inhibition of human BT549 cells after 48 hrs; details: BT-549, 48 h; method in brief: as §1
SR = experiment: Growth inhibition of human SR cells after 48 hrs; method in brief: as §2

Q: What does the source list for `CCCCN(CCCC)CCCn1c(=O)c2c3ccccc3n(C)c2n2nnc(-c3ccccc3)c12`?
A: GI50 (HOP-62): 30.9 µM; TGI (HOP-62): > 100 µM; GI50 (OVCAR-5): 22.4 µM; TGI (OVCAR-5): > 100 µM; GI50 (SNB-19): > 100 µM; TGI (SNB-19): > 100 µM; GI50 (LOX IMVI): 28.2 µM; TGI (LOX IMVI): > 100 µM; GI50 (MCF7): 37.2 µM; TGI (MCF7): > 100 µM; GI50 (DU-145): 47.9 µM; TGI (DU-145): > 100 µM; GI50 (ACHN): 34.7 µM; TGI (ACHN): > 100 µM; LC50 (IGROV-1): > 50.1 µM; GI50 (HL-60): 2.57 µM; TGI (HL-60): 41.7 µM; GI50 (HT-29): 7.76 µM; TGI (HT-29; read-out: pTGI (converted)): 36.3 µM; GI50 (K562): 13.8 µM; TGI (K562): > 100 µM; GI50 (MOLT-4): 13.8 µM; TGI (MOLT-4): > 100 µM; GI50 (NCI-H226): 57.5 µM; TGI (NCI-H226): > 100 µM; GI50 (PC-3): 18.2 µM; TGI (PC-3): 47.9 µM; GI50 (SK-MEL-2): > 100 µM; TGI (SK-MEL-2): > 100 µM; GI50 (SNB-75): 15.1 µM; TGI (SNB-75; read-out: pTGI (converted)): 56.2 µM; GI50 (SW-620): 26.3 µM; TGI (SW-620): > 100 µM; GI50 (SF-539): 66.1 µM; TGI (SF-539): > 100 µM; GI50 (KM12): 33.9 µM; TGI (KM12): > 100 µM; GI50 (HCC 2998): 20.4 µM; TGI (HCC 2998): > 100 µM; GI50 (OVCAR-4): 17.4 µM; TGI (OVCAR-4; read-out: pTGI (converted)): 83.2 µM; GI50 (UACC-62): 22.4 µM; TGI (UACC-62): 85.1 µM; GI50 (SK-MEL-28): > 100 µM; TGI (SK-MEL-28; read-out: pTGI (converted)): > 100 µM

Q: How did the GI50 (BT-549) turn out when `Cn1c2ccccc2c2c(=O)n(CCCC(=O)NCC(=O)N(C(=O)NC3CCCCC3)C3CCCCC3)c3c(-c4ccccc4)nnn3c21` was run?
A: 26.9 µM

Q: And the GI50 (HOP-62)?
A: 15.1 µM

Q: What about the LC50 (HOP-62) of the same molecule?
A: 87.1 µM

Q: And the TGI (HOP-62)?
A: 36.3 µM

Q: And the GI50 (OVCAR-5)?
A: 15.5 µM

Q: And the LC50 (concentration killing 50% of cells) (OVCAR-5)?
A: 69.2 µM

Q: What about the TGI (OVCAR-5) of the same molecule?
A: 32.4 µM

Q: What about the LC50 (SNB-19) of the same molecule?
A: > 100 µM

Q: And the TGI (SNB-19)?
A: > 100 µM

Q: What about the GI50 (LOX IMVI) of the same molecule?
A: 13.2 µM

Q: What about the LC50 (lethal concentration, 50% cell kill) (LOX IMVI) of the same molecule?
A: > 100 µM

Q: And the TGI (LOX IMVI)?
A: 97.7 µM

Q: And the GI50 (MCF7)?
A: 3.63 µM

Q: What about the LC50 (MCF7) of the same molecule?
A: > 100 µM

Q: And the TGI (MCF7)?
A: > 100 µM

Q: What about the GI50 (DU-145) of the same molecule?
A: 18.6 µM

Q: And the LC50 (DU-145)?
A: > 100 µM

Q: And the TGI (DU-145)?
A: > 100 µM

Q: What about the GI50 (SR) of the same molecule?
A: 3.02 µM

Q: And the LC50 (SR)?
A: 8.51 µM

Q: What about the TGI (SR; read-out: pTGI (converted)) of the same molecule?
A: 5.13 µM

Q: What about the GI50 (ACHN) of the same molecule?
A: 26.3 µM

Q: And the LC50 (ACHN)?
A: > 100 µM

Q: What about the TGI (ACHN) of the same molecule?
A: > 100 µM

Q: And the GI50 (IGROV-1)?
A: 2.82 µM

Q: And the LC50 (IGROV-1)?
A: > 100 µM

Q: What about the TGI (IGROV-1; read-out: pTGI (converted)) of the same molecule?
A: 33.1 µM

Q: What about the GI50 (HL-60) of the same molecule?
A: 2.88 µM

Q: And the LC50 (HL-60)?
A: > 100 µM

Q: And the TGI (HL-60)?
A: 8.32 µM

Q: And the GI50 (K562)?
A: 22.9 µM

Q: What about the LC50 (K562) of the same molecule?
A: > 50.1 µM

Q: And the TGI (K562)?
A: > 100 µM

Q: And the GI50 (MOLT-4)?
A: 14.5 µM

Q: And the LC50 (MOLT-4)?
A: > 100 µM

Q: What about the TGI (MOLT-4) of the same molecule?
A: > 100 µM

Q: What about the GI50 (NCI-H226) of the same molecule?
A: 39.8 µM

Q: And the CC50 (NCI-H226; read-out: Log LC50 (the source's name) (converted))?
A: > 100 µM

Q: And the TGI (NCI-H226)?
A: > 100 µM

Q: And the GI50 (PC-3)?
A: 22.9 µM

Q: What about the LC50 (PC-3) of the same molecule?
A: > 100 µM

Q: And the TGI (PC-3)?
A: > 100 µM

Q: What about the GI50 (SK-MEL-2) of the same molecule?
A: 33.1 µM

Q: What about the LC50 (SK-MEL-2) of the same molecule?
A: > 100 µM

Q: What about the TGI (SK-MEL-2) of the same molecule?
A: > 100 µM

Q: What about the GI50 (SW-620) of the same molecule?
A: 3.8 µM

Q: And the LC50 (lethal concentration, 50% cell kill) (SW-620)?
A: > 100 µM

Q: And the TGI (SW-620)?
A: > 100 µM

Q: What about the LC50 (concentration killing 50% of cells) (SF-539) of the same molecule?
A: > 100 µM

Q: And the TGI (SF-539)?
A: 57.5 µM

Q: What about the GI50 (KM12) of the same molecule?
A: 31.6 µM

Q: What about the LC50 (KM12) of the same molecule?
A: > 100 µM

Q: And the TGI (KM12)?
A: > 100 µM

Q: What about the GI50 (HCC 2998) of the same molecule?
A: 10.2 µM

Q: What about the LC50 (HCC 2998) of the same molecule?
A: 70.8 µM

Q: What about the TGI (HCC 2998) of the same molecule?
A: 26.9 µM

Q: What about the GI50 (UACC-62) of the same molecule?
A: 25.7 µM

Q: And the LC50 (UACC-62)?
A: > 100 µM

Q: And the TGI (UACC-62)?
A: > 100 µM
